≈ marks a conversion by molar mass, not a printed value.
Tests used:
Type in all cases: functional
Nakaseomyces glabratus [1] = assay: Antifungal activity against Candida glabrata 20/I after 48 hrs by microbroth dilution method
[2] = test system: Trichophyton mentagrophytes; assay: Antifungal activity against Trichophyton mentagrophytes 445 after 72 hrs by microbroth dilution method; details: Trichophyton mentagrophytes, 445, 72 h
Staphylococcus aureus [3] = assay: Antibacterial activity against Staphylococcus aureus CCM 4516/08 after 24 hrs by microbroth dilution method; details: CCM 4516/08, 24 h
Procedure, shortened: (§1)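 Microbroth dilution modified per M07-A07 in Mueller-Hinton broth, pH 7.4 (±0.2). Inoculum in sterile water adjusted to 0.5 McFarland. MIC taken as growth reduction of at least 90% (IC90) versus control, read visually and at 540 nm after 24 and 48 h incubation in the dark.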

Staphylococcus aureus [4] = assay: Antibacterial activity against methicillin-resistant Staphylococcus aureus H 5996/08 after 24 hrs by microbroth dilution method; details: H 5996/08, 24 h
Procedure, shortened: (§2)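 Microdilution broth method modified after M07-A07 in Mueller-Hinton broth adjusted to pH 7.4 (±0.2). Inoculum prepared in sterile water to 0.5 McFarland (1.5 × 10^8 CFU/mL). MIC taken as growth reduction versus control (IC95 per table header), read visually and spectrophotometrically at 540 nm after 24 and 48 h incubation in the dark.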

[5] = test system: Staphylococcus epidermidis; assay: Antibacterial activity against Staphylococcus epidermidis H 6966/08 after 48 hrs by microbroth dilution method; details: H 6966/08, 48 h; procedure, shortened: as §1
Candida albicans [6] = assay: Antifungal activity against Candida albicans ATCC 44859 after 24 hrs by microbroth dilution method; details: ATCC 44859, 24 h
Candida tropicalis [7] = assay: Antifungal activity against Candida tropicalis 156 after 48 hrs by microbroth dilution method; details: Candida tropicalis, 156, 48 h
Nakaseomyces glabratus [8] = assay: Antifungal activity against Candida glabrata 20/I after 24 hrs by microbroth dilution method
Klebsiella pneumoniae [9] = assay: Antibacterial activity against Klebsiella pneumoniae D 11750/08 after 48 hrs by microbroth dilution method; details: D 11750/08, 48 h; procedure, shortened: as §1
Klebsiella pneumoniae [10] = assay: Antibacterial activity against ESBL-positive Klebsiella pneumoniae J 14368/08 after 24 hrs by microbroth dilution method; details: J 14368/08, 24 h; procedure, shortened: as §1
Staphylococcus aureus [11] = assay: Antibacterial activity against Staphylococcus aureus CCM 4516/08 after 48 hrs by microbroth dilution method; details: CCM 4516/08, 48 h; procedure, shortened: as §2
Klebsiella pneumoniae [12] = assay: Antibacterial activity against Klebsiella pneumoniae D 11750/08 after 24 hrs by microbroth dilution method; details: D 11750/08, 24 h; procedure, shortened: as §1
[13] = test system: Staphylococcus epidermidis; assay: Antibacterial activity against Staphylococcus epidermidis H 6966/08 after 24 hrs by microbroth dilution method; details: H 6966/08, 24 h; procedure, shortened: as §1
Enterococcus sp. [14] = assay: Antibacterial activity against Enterococcus sp. J 14365/08 after 24 hrs by microbroth dilution method; details: J 14365/08, 24 h; procedure, shortened: as §1
Candida tropicalis [15] = assay: Antifungal activity against Candida tropicalis 156 after 24 hrs by microbroth dilution method; details: Candida tropicalis, 156, 24 h
Trichosporon asahii [16] = assay: Antifungal activity against Trichosporon asahii 1188 after 24 hrs by microbroth dilution method; details: Trichosporon asahii, 1188, 24 h
Escherichia coli [17] = assay: Antibacterial activity against Escherichia coli CCM 4517 after 24 hrs by microbroth dilution method; details: CCM 4517, 24 h; procedure, shortened: as §1
Lichtheimia corymbifera [18] = assay: Antifungal activity against Absidia corymbifera 272 after 24 hrs by microbroth dilution method; details: Lichtheimia corymbifera, 272, 24 h
Lichtheimia corymbifera [19] = assay: Antifungal activity against Absidia corymbifera 272 after 48 hrs by microbroth dilution method; details: Lichtheimia corymbifera, 272, 48 h
Trichosporon asahii [20] = assay: Antifungal activity against Trichosporon asahii 1188 after 48 hrs by microbroth dilution method; details: Trichosporon asahii, 1188, 48 h
Escherichia coli [21] = assay: Antibacterial activity against Escherichia coli CCM 4517 after 48 hrs by microbroth dilution method; details: CCM 4517, 48 h; procedure, shortened: as §1
Candida albicans [22] = assay: Antifungal activity against Candida albicans ATCC 44859 after 48 hrs by microbroth dilution method; details: ATCC 44859, 48 h
Pichia kudriavzevii [23] = assay: Antifungal activity against Candida krusei E28 after 24 hrs by microbroth dilution method; details: E28, 24 h
Pichia kudriavzevii [24] = assay: Antifungal activity against Candida krusei E28 after 48 hrs by microbroth dilution method; details: E28, 48 h
Enterococcus sp. [25] = assay: Antibacterial activity against Enterococcus sp. J 14365/08 after 48 hrs by microbroth dilution method; details: J 14365/08, 48 h; procedure, shortened: as §1
Staphylococcus aureus [26] = assay: Antibacterial activity against methicillin-resistant Staphylococcus aureus H 5996/08 after 48 hrs by microbroth dilution method; details: H 5996/08, 48 h; procedure, shortened: as §2
[27] = test system: Trichophyton mentagrophytes; assay: Antifungal activity against Trichophyton mentagrophytes 445 after 120 hrs by microbroth dilution method; details: Trichophyton mentagrophytes, 445, 120 h
Klebsiella pneumoniae [28] = assay: Antibacterial activity against ESBL-positive Klebsiella pneumoniae J 14368/08 after 48 hrs by microbroth dilution method; details: J 14368/08, 48 h; procedure, shortened: as §1

Structure (SMILES) | MIC (Nakaseomyces glabratus [1]) | MIC [2] | MIC (Staphylococcus aureus [3]) | MIC (Staphylococcus aureus [4]) | MIC [5] | MIC (Candida albicans [6]) | MIC (Candida tropicalis [7]) | MIC (Nakaseomyces glabratus [8]) | MIC (Klebsiella pneumoniae [9]) | MIC (Klebsiella pneumoniae [10]) | MIC (Staphylococcus aureus [11]) | MIC (Klebsiella pneumoniae [12]) | MIC [13] | MIC (Enterococcus sp. [14]) | MIC (Candida tropicalis [15]) | MIC (Trichosporon asahii [16]) | MIC (Escherichia coli [17]) | MIC (Lichtheimia corymbifera [18]) | MIC (Lichtheimia corymbifera [19]) | MIC (Trichosporon asahii [20]) | also measured
O=C(NC1CCCCC1)Oc1ccc(Cl)cc1C(=O)Nc1ccc(Br)cc1 | > 125 µM | 1.95 µM (≈ 0.881 µg/mL) | ≤ 0.49 µM | ≤ 0.49 µM | 0.98 µM (≈ 0.443 µg/mL) | > 125 µM | > 125 µM | > 125 µM | > 500 µM | > 500 µM | 0.98 µM (≈ 0.443 µg/mL) | > 500 µM | ≤ 0.49 µM | 500 µM (≈ 226 µg/mL) | > 125 µM | 62.5 µM (≈ 28.2 µg/mL) | > 500 µM | > 125 µM | > 125 µM | 62.5 µM (≈ 28.2 µg/mL) | MIC (Escherichia coli [21]): > 500 µM; MIC (Candida albicans [22]): > 125 µM; MIC (Pichia kudriavzevii [23]): > 125 µM; MIC (Pichia kudriavzevii [24]): > 125 µM; MIC (Enterococcus sp. [25]): 500 µM (≈ 226 µg/mL); MIC (Staphylococcus aureus [26]): 1.95 µM (≈ 0.881 µg/mL); MIC [27]: 1.95 µM (≈ 0.881 µg/mL); MIC (Klebsiella pneumoniae [28]): > 500 µM
O=C(NCc1ccccc1)Oc1ccc(Cl)cc1C(=O)Nc1ccc(Br)cc1 | 31.2 µM (≈ 14.4 µg/mL) | 3.9 µM (≈ 1.79 µg/mL) | ≤ 0.49 µM | ≤ 0.49 µM | 0.98 µM (≈ 0.451 µg/mL) | 62.5 µM (≈ 28.7 µg/mL) | 125 µM (≈ 57.5 µg/mL) | 31.2 µM (≈ 14.4 µg/mL) | > 500 µM | > 500 µM | 0.98 µM (≈ 0.451 µg/mL) | > 500 µM | ≤ 0.49 µM | > 500 µM | 125 µM (≈ 57.5 µg/mL) | 15.6 µM (≈ 7.18 µg/mL) | > 500 µM | 7.81 µM (≈ 3.59 µg/mL) | 7.81 µM (≈ 3.59 µg/mL) | 15.6 µM (≈ 7.18 µg/mL) | MIC (Escherichia coli [21]): > 500 µM; MIC (Candida albicans [22]): 62.5 µM (≈ 28.7 µg/mL); MIC (Pichia kudriavzevii [23]): 62.5 µM (≈ 28.7 µg/mL); MIC (Pichia kudriavzevii [24]): 62.5 µM (≈ 28.7 µg/mL); MIC (Enterococcus sp. [25]): > 500 µM; MIC (Staphylococcus aureus [26]): 1.95 µM (≈ 0.896 µg/mL); MIC [27]: 3.9 µM (≈ 1.79 µg/mL); MIC (Klebsiella pneumoniae [28]): > 500 µM
O=C(NCCc1ccccc1)Oc1ccc(Cl)cc1C(=O)Nc1ccc(F)cc1 | > 500 µM | > 500 µM | 7.81 µM (≈ 3.22 µg/mL) | 15.6 µM (≈ 6.45 µg/mL) | 15.6 µM (≈ 6.45 µg/mL) | 250 µM (≈ 103 µg/mL) | > 500 µM | 125 µM (≈ 51.6 µg/mL) | > 500 µM | > 500 µM | 15.6 µM (≈ 6.45 µg/mL) | > 500 µM | 15.6 µM (≈ 6.45 µg/mL) | > 500 µM | > 500 µM | 125 µM (≈ 51.6 µg/mL) | > 500 µM | > 500 µM | > 500 µM | > 500 µM | MIC (Escherichia coli [21]): > 500 µM; MIC (Candida albicans [22]): > 500 µM; MIC (Pichia kudriavzevii [23]): 125 µM (≈ 51.6 µg/mL); MIC (Pichia kudriavzevii [24]): > 500 µM; MIC (Enterococcus sp. [25]): > 500 µM; MIC (Staphylococcus aureus [26]): 62.5 µM (≈ 25.8 µg/mL); MIC [27]: > 500 µM; MIC (Klebsiella pneumoniae [28]): > 500 µM
